Assay results taken from ChEMBL document CHEMBL1154928, “SAR and optimization of thiazole analogs as potent stearoyl-CoA desaturase inhibitors” (Bioorg Med Chem Lett, 2010).
Activity calls are given as the source filed them. No cut-off for these calls is given here.

Legend:
[1] = biological target: T1, Acyl-CoA desaturase 1 (Rattus norvegicus, UniProt P07308); assay: Inhibition of SCD1 in Wistar rat liver microsome assessed as [3H]stearoyl-CoA to [3H]oleoyl-CoA conversion pretreated 1 hr before [3H]stearoyl-CoA addition measured after 60 mins by HPLC based scintillation assay; assay type: microsomes
T1 sequence (P07308 whole entry): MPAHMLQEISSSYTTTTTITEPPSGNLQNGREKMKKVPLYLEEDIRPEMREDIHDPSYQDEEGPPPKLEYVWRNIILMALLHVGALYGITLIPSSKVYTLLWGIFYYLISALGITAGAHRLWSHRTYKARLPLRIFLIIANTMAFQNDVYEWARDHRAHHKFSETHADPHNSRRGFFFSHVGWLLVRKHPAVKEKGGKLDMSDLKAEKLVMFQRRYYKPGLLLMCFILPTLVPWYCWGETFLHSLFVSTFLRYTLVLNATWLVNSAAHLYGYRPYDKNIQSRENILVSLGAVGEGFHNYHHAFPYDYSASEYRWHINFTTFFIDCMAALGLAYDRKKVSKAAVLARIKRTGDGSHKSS

[2] = biological target: T2, Stearoyl-CoA desaturase (Homo sapiens, UniProt O00767); assay: Inhibition of SCD1 in human HepG2 cells assessed as [14C]stearic acid to [14C]oleic acid conversion pretreated 15 mins before [14C]stearic acid addition measured after 4 hrs by HPLC based scintillation assay; assay type: cell-based
T2 sequence (O00767 whole entry): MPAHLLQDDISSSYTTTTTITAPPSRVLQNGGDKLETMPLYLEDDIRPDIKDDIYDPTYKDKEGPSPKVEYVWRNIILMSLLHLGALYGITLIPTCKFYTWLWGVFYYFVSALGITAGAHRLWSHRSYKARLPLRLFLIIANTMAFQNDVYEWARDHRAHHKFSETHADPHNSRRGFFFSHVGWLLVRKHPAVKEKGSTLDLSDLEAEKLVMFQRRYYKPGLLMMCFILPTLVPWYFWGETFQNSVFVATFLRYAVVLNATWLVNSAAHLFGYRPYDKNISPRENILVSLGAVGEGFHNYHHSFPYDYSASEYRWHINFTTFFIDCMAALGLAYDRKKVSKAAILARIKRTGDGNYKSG

[3] = tested on: Mus musculus; assay: Inhibition of SCD in C57BL/6 mouse liver assessed as [14C]stearic acid to [14C]oleic acid conversion at 1 mg/kg, po after 3 hrs by liver SCD activity index; assay type: functional; details: C57BL6, Liver
Procedure, shortened: (§1)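 In vivo SCD activity was measured in mice fed a high carbohydrate diet and dosed orally. At 3 h, [1-14C]-stearic acid tracer was given intravenously and its conversion to [1-14C]-oleic acid in liver lipids was followed. The SCD activity index is the 14C-oleic/14C-stearic acid ratio. Liver compound concentration was also measured, and the ED50 was derived from the dose-response.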

[4] = Drug level in C57BL/6 mouse liver at 0.3 mg/ kg, po after 3 hrs; assay type: ADME, organism-based, C57BL6; parameters: dose 0.3 mg/ kg, route oral; details: read-out: Drug uptake; procedure, shortened: as §1
[5] = Drug level in C57BL/6 mouse liver at 1 mg/ kg, po after 3 hrs; assay type: ADME, organism-based, C57BL6; parameters: dose 1 mg/ kg, route oral; details: read-out: Drug uptake; procedure, shortened: as §1
[6] = Drug level in C57BL/6 mouse blood at 0.1 mg/ kg, po after 3 hrs; assay type: ADME, organism-based, C57BL6; parameters: dose 0.1 mg/ kg, route oral; details: read-out: Drug uptake
[7] = Drug level in C57BL/6 mouse blood at 0.3 mg/ kg, po after 3 hrs; assay type: ADME, organism-based, C57BL6; parameters: dose 0.3 mg/ kg, route oral; details: read-out: Drug uptake
[8] = Drug level in C57BL/6 mouse blood at 1 mg/ kg, po after 3 hrs; assay type: ADME, organism-based, C57BL6; parameters: dose 1 mg/ kg, route oral; details: read-out: Drug uptake
[9] = tested on: Mus musculus; assay: Inhibition of SCD in po dosed C57BL/6 mouse liver assessed as [14C]stearic acid to [14C]oleic acid conversion after 3 hrs by liver SCD activity index; assay type: functional; details: C57BL6, Liver; procedure, shortened: as §1
[10] = Plasma concentration in C57BL/6 mouse at 0.3 mg/kg, po dosed QD for 3 days and measured on day 3; assay type: ADME, organism-based, C57BL6; parameters: dose 0.3 mg/kg, route oral
Procedure, shortened: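 C57BL6 mice on a high fat diet were dosed orally once daily for 3 days at 0.3 mg/kg. Plasma was sampled on day 3 at the terminal 24 h post-dose point.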

[11] = tested on: Mus musculus; assay: Antiobesity activity in C57BL/6 mouse assessed as reduction in high fat diet-induced body weight gain at 0.2 mg/kg, po dosed QD for 4 weeks relative to control; assay type: functional, C57BL6; parameters: scale not given: the % may be the effect or the level left
[12] = tested on: Mus musculus; assay: Antidiabetic activity in C57BL/6 mouse assessed as reduction in plasma glucose level at 0.2 mg/kg, po dosed QD for 4 weeks; assay type: functional, C57BL6; parameters: scale not given: the % may be the effect or the level left
[13] = tested on: Mus musculus; assay: Antidiabetic activity in C57BL/6 mouse assessed as reduction in insulin level at 0.2 mg/kg, po dosed QD for 4 weeks; assay type: functional, C57BL6; parameters: scale not given: the % may be the effect or the level left
[14] = tested on: Mus musculus; assay: Toxicity in C57BL/6 mouse assessed as partial eye closure at 0.2 mg/kg, po dosed QD for 7 days; assay type: organism-based, C57BL6; parameters: dose 0.2 mg/kg, route oral; details: in vivo, 168 h
[15] = tested on: Mus musculus; assay: Toxicity in C57BL/6 mouse assessed as progressive alopecia at 0.2 mg/kg, po dosed QD for 7 days; assay type: organism-based, C57BL6; parameters: dose 0.2 mg/kg, route oral; details: in vivo, 168 h
[16] = Drug level in C57BL/6 mouse liver at 0.1 mg/ kg, po after 3 hrs; assay type: ADME, organism-based, C57BL6; parameters: dose 0.1 mg/ kg, route oral; details: read-out: Drug uptake; procedure, shortened: as §1
[17] = Oral bioavailability in C57BL/6 mouse at 10 mg/kg; assay type: ADME, organism-based, C57BL6; details: in vivo
[18] = AUC (0 to 24 hrs) in C57BL/6 mouse at 10 mg/kg, po; assay type: ADME, organism-based, C57BL6; parameters: time < 24 hr, dose 10 mg/kg, route oral; details: plasma
[19] = Plasma concentration in C57BL/6 mouse at 10 mg/kg, po after 6 hrs; assay type: ADME, organism-based, C57BL6; parameters: dose 10 mg/kg, route oral
Procedure, shortened: (§2)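 Tissue distribution was measured in C57BL6 mice 6 h after a single 10 mg/kg oral dose. Compound levels were determined in liver, adipose tissue and plasma, and tissue-to-plasma ratios were calculated.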

[20] = Biodistribution in C57BL/6 mouse liver at 10 mg/kg, po after 6 hrs; assay type: ADME, organism-based, C57BL6; parameters: dose 10 mg/kg, route oral; details: read-out: Drug uptake; procedure, shortened: as §2
[21] = Biodistribution in C57BL/6 mouse adipose tissue at 10 mg/kg, po after 6 hrs; assay type: ADME, organism-based, C57BL6; parameters: dose 10 mg/kg, route oral; details: read-out: Drug uptake; procedure, shortened: as §2
[22] = Biodistribution in C57BL/6 mouse skin at 10 mg/kg, po after 6 hrs; assay type: ADME, organism-based, C57BL6, Zone of skin; parameters: dose 10 mg/kg, route oral; details: read-out: Drug uptake
[23] = Ratio of drug level in liver to plasma in C57BL/6 mouse at 10 mg/kg, po after 6 hrs; assay type: ADME, organism-based, C57BL6; parameters: dose 10 mg/kg, route oral; procedure, shortened: as §2
[24] = Ratio of drug level in adipose tissue to plasma in C57BL/6 mouse at 10 mg/kg, po after 6 hrs; assay type: ADME, organism-based, C57BL6; parameters: dose 10 mg/kg, route oral; procedure, shortened: as §2
[25] = tested on: Mus musculus; assay: Inhibition of SCD in C57BL/6 mouse liver assessed as [14C]stearic acid to [14C]oleic acid conversion at 0.1 mg/kg, po after 3 hrs by liver SCD activity index; assay type: functional, organism-based; parameters: dose 0.1 mg/kg; details: C57BL6; procedure, shortened: as §1
[26] = tested on: Mus musculus; assay: Inhibition of SCD in C57BL/6 mouse liver assessed as [14C]stearic acid to [14C]oleic acid conversion at 0.3 mg/kg, po after 3 hrs by liver SCD activity index; assay type: functional; details: C57BL6, Liver; procedure, shortened: as §1

NC(=O)c1nnc(N2CCC(Oc3ccccc3C(F)(F)F)CC2)[nH]1
IC50 [1]: 127 nM | IC50 [2]: 2820 nM

NC(=O)c1csc(N2CCC(Oc3ccccc3C(F)(F)F)CC2)n1
IC50 [1]: 676 nM | IC50 [2]: 6520 nM

OCc1nc(-c2cnc(N3CCC(Oc4ccccc4C(F)(F)F)CC3)s2)no1
inhibition in vivo at 1 mg/kg [3]: 89% | concentration at 3 h [4]: 1900 nM | concentration at 3 h [5]: 5700 nM | concentration at 3 h [6]: < 25 nM | concentration at 3 h [7]: < 25 nM | concentration at 3 h [8]: 180 nM | ED50 [9]: 0.3 mg/kg | concentration at 72 h [10]: 180 nM | Activity [11]: 24% | Activity [12]: 24% | Activity [13]: 4% | Activity [14]: Toxic | Activity [15]: Toxic | concentration at 3 h [16]: 600 nM | IC50 [1]: 1 nM | IC50 [2]: 1 nM | bioavailability [17]: 48% | AUC(0-t) at 24 h [18]: 16.8 µM·h | concentration at 6 h [19]: 1100 nM | concentration at 6 h [20]: 6700 nM | concentration at 6 h [21]: 8900 nM | concentration at 6 h [22]: 1800 nM | Kp at 6 h [23]: 6 | Kp at 6 h [24]: 8 | inhibition [25]: inactive | inhibition in vivo at 0.3 mg/kg [26]: 45%

FC(F)(F)c1ccccc1OC1CCN(c2ncc(-c3ncon3)s2)CC1
IC50 [1]: 4 nM | IC50 [2]: 16 nM | bioavailability [17]: 33% | AUC(0-t) at 24 h [18]: 2.9 µM·h

FC(F)(F)c1ccccc1OC1CCN(c2ncc(-c3ncco3)s2)CC1
IC50 [1]: 14 nM | IC50 [2]: 55 nM

FC(F)(F)c1ccccc1OC1CCN(c2ncc(-c3nnco3)s2)CC1
IC50 [1]: 34 nM | IC50 [2]: 65 nM

NC(=O)Nc1cnc(N2CCC(Oc3ccccc3C(F)(F)F)CC2)s1
IC50 [1]: 150 nM

NC(=O)c1nc(N2CCC(Oc3ccccc3C(F)(F)F)CC2)no1
IC50 [1]: 1630 nM

NC(=O)c1cnc(N2CCN(S(=O)(=O)c3ccccc3C(F)(F)F)CC2)s1
IC50 [1]: > 3000 nM

NC(=O)c1cnc(N2CCN(C(=O)c3ccccc3C(F)(F)F)CC2)s1
ED50 [9]: 3 mg/kg | Activity [14]: Toxic | Activity [15]: Toxic | IC50 [1]: 106 nM | IC50 [2]: 254 nM

NC(=O)c1cnc(N2CC[C@@H](Oc3ccccc3C(F)(F)F)C2)s1
IC50 [1]: > 20000 nM

NC(=O)c1cnc(N2CCC(Sc3ccccc3C(F)(F)F)CC2)s1
IC50 [1]: 4 nM | IC50 [2]: 24 nM

Cc1nnc(-c2cnc(N3CCC(Oc4ccccc4C(F)(F)F)CC3)s2)s1
IC50 [1]: 750 nM

Cc1nc(-c2cnc(N3CCC(Oc4ccccc4C(F)(F)F)CC3)s2)no1
IC50 [1]: 15 nM | IC50 [2]: 39 nM | bioavailability [17]: 24% | AUC(0-t) at 24 h [18]: 3.5 µM·h

NC(=O)c1nnc(N2CCC(Oc3ccccc3C(F)(F)F)CC2)o1
IC50 [1]: 83 nM | IC50 [2]: 199 nM

NS(=O)(=O)c1cnc(N2CCC(Oc3ccccc3C(F)(F)F)CC2)s1
IC50 [1]: 41 nM | IC50 [2]: 1020 nM

NC(=O)c1cnc(N2CC[C@H](Oc3ccccc3C(F)(F)F)C2)s1
IC50 [1]: 12 nM | IC50 [2]: 84 nM

COC(=O)Nc1cnc(N2CCC(Oc3ccccc3C(F)(F)F)CC2)s1
IC50 [1]: 750 nM | IC50 [2]: 775 nM

NC(=O)c1cnc(N2CCN(Cc3ccccc3C(F)(F)F)CC2)s1
IC50 [1]: 76 nM | IC50 [2]: 153 nM

NC(=O)c1cnc(N2CCC(Oc3ccccc3C(F)(F)F)CC2)s1
IC50 [1]: 3 nM | IC50 [2]: 10 nM

NC(=O)c1nnc(N2CCC(Oc3ccccc3C(F)(F)F)CC2)s1
IC50 [1]: 3 nM | IC50 [2]: 7 nM

NC(=O)c1cc(N2CCC(Oc3ccccc3C(F)(F)F)CC2)no1
IC50 [1]: 8 nM | IC50 [2]: 14 nM

O=C1CCCN1c1cnc(N2CCC(Oc3ccccc3C(F)(F)F)CC2)s1
IC50 [1]: 164 nM | IC50 [2]: 174 nM
